Laboratory results taken from article PMC7381488 (EBioMedicine, 2020).
Entries after “also recorded” stand apart in the source; their conditions may differ. Read-outs that look alike come from different tables or passages of the source.

Assays:
[1] = Intracellular TFV-DP and FTC-TP in PBMCs of macaques after a single oral dose; type: in vivo; settings: for peak intracellular concentration in PBMCs: macaques n=4, 20 mg/kg FTC, 1•5 mg/kg TAF, 30 mg/kg EVG/COBI oral, at 24h, median [range]; for time of peak in PBMCs: macaques, single oral dose
In short: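 Four macaques were gavaged once with FTC 20 mg/kg, TAF 1•5 mg/kg, EVG 30 mg/kg and COBI 30 mg/kg in PEG 400/TPGS/phosphate buffer vehicle. PBMCs were sampled over time and lysed in cold 80% methanol, then stored at -80C. TFV-DP and FTC-TP were measured by LC-MS-MS, with LLOQs of 100 and 500 fmol/sample respectively.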

[2] = type: in vivo, macaques
In short: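 PEP arms were dosed by oral gavage at +2h (n=5), +6h (n=6), +24h (n=6) or +24h/+48h (n=6) after rectal SHIV162P3 exposure. Dosing and challenge recurred every two weeks for up to 8 exposures. PBMC TFV-DP and FTC-TP were measured at each subsequent challenge, 2 weeks after dosing, and reported as medians. Values below LLOQ were set to 10 fmol/10^6 cells.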

[3] = Drug concentrations in rectal tissues of macaques 24h after oral dosing; type: in vivo; settings: for rectal tissue concentration, macaques compared with humans: p=0•43 (EVG), p=0•073 (FTC), p=1 (TFV)
In short: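 Macaques received one oral gavage solution (20 mg/kg FTC, 1•5 mg/kg TAF, 30 mg/kg EVG, 30 mg/kg COBI) in 65% PEG 400/20% TPGS/15% phosphate buffer pH 8. Mucosal biopsies were taken about 5-6 cm above the anal aperture 24 h post-dose: FTC/EVG in 12 animals, TFV-DP/FTC-TP in 4. Analysis was by HPLC-MS/MS or LC-MS-MS. Median biopsy weight was 0•037 g. Comparison with humans used the Wilcoxon rank sum test.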

[4] = Drug concentrations in rectal tissues of humans 24h after a single tablet; type: in vivo
In short: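 Seven HIV-negative men aged 18-49 each took one observed oral tablet (200 mg FTC/10 mg TAF/150 mg EVG/150 mg COBI). Rectal biopsies were taken 24 h later. TFV, FTC and EVG were measured by HPLC-MS/MS against a 0•5-2000 ng/mL human-plasma standard curve (LLOQ 10 ng/mL). Intracellular TFV-DP and FTC-TP were measured by LC-MS-MS. Median biopsy weight for extracellular drugs was 0•020 g.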

[5] = type: in vivo, humans; settings: for peak intracellular concentration in PBMCs: humans n=7, single Genvoya tablet (200 mg FTC/10 mg TAF/150 mg EVG/150 mg COBI), at 4h, median [range]; for time of peak in PBMCs: humans, single Genvoya tablet
In short: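 Seven HIV-negative men took a single oral tablet (200 mg FTC/10 mg TAF/150 mg EVG/150 mg COBI), with PBMCs collected at each time point. Cells were lysed in cold 80% methanol and stored at -80C. TFV-DP and FTC-TP were quantified by LC-MS-MS, with LLOQ 100 fmol/sample for TFV-DP and 500 fmol/sample for FTC-TP.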

[6] = macaques, cited from earlier work
[7] = type: in vivo, rhesus macaques; settings: 30 mg/kg EVG + 30 mg/kg COBI vs 50 mg/kg EVG alone, macaques
virus = settings: added between 6 and 10 h after virus exposure; cited from earlier work

Nc1nc(=O)n([C@@H]2CS[C@H](COP(=O)(O)OP(=O)(O)OP(=O)(O)O)O2)cc1F [FTC-TP]
peak intracellular concentration in PBMCs [1]: 1737 [1153–3523] fmols/10^6 cells
time of peak in PBMCs [1]: 24 h
residual level in PBMCs at the time of virus challenges ([2]; PEP arms): did not detect any residual FTC-TP
detection in rectal tissue ([3]; macaques, 24h after dosing): mostly undetectable
detection in rectal tissue ([4]; 24h after dosing): mostly undetectable
peak intracellular concentration in PBMCs [5]: 4215 [3630–7,150] fmols/10^6 cells
time of peak in PBMCs [5]: 4 h

C[C@H](Cn1cnc2c(N)ncnc21)OCP(=O)(O)O [TFV, tenofovir]
rectal tissue concentration, macaques compared with humans ([3]; 24h after dosing): similar

COc1cc2c(cc1Cc1cccc(Cl)c1F)c(=O)c(C(=O)O)cn2[C@H](CO)C(C)C [EVG, elvitegravir]
rectal tissue concentration, macaques compared with humans ([3]; 24h after dosing): similar
plasma AUC0-24h of EVG without a booster ([6]; 50 mg/kg EVG oral, no COBI): 4000 ngxh/ml
plasma Cmax of EVG without a booster ([6]; 50 mg/kg EVG oral, no COBI): 280 ng/mL
time in secretions above the protein-adjusted 95% inhibition concentration ([6]; single oral dose, rectal and vaginal secretions): > 48 h
EVG concentration in rectal secretions relative to plasma ([6]; single oral dose): 694 fold
EVG concentration in vaginal secretions relative to plasma ([6]; single oral dose): 114 fold
increase of plasma Cmax and AUC0-24h by co-administration of COBI [7]: about 4 fold

Cc1nnc(C(=O)NC(C)(C)c2nc(C(=O)NCc3ccc(F)cc3)c(O)c(=O)n2C)o1 [RAL, raltegravir]
post-infection inhibition in culture (virus): high post-infection inhibition

Nc1nc(=O)n([C@@H]2CS[C@H](CO)O2)cc1F [FTC, emtricitabine]
rectal tissue concentration, macaques compared with humans ([3]; 24h after dosing): similar

C[C@@H](Cn1cnc2c(N)ncnc21)OCP(=O)(O)OP(=O)(O)OP(=O)(O)O [TFV-DP]
peak intracellular concentration in PBMCs [1]: 746 [509–1828] fmols/10^6 cells
time of peak in PBMCs [1]: 24 h
median residual level in PBMCs at time of SHIV challenge ([2]; +2h arm): < LLOQ; also recorded: below the limit of detection
median residual level in PBMCs at time of SHIV challenge ([2]; +6h arm): < LLOQ; also recorded: below the limit of detection
median intracellular level in rectal tissue ([3]; macaques, 24h after single oral dose): 10,600 fmols/mg
median intracellular level in rectal tissue ([4]; 24h after single Genvoya tablet): 17,100 fmols/mg of tissue
peak intracellular concentration in PBMCs [5]: 299 [121–523] fmols/10^6 cells
time of peak in PBMCs [5]: 4 h
